High-throughput results from PubChem.
NF-kB expr up – raises NF-kB expression in human neuronal cells; NF-kB reporter expression; hits give high values; fold change at 12.5 µM; hit rate 1.6% among 190,000; AID 1239; in the data active means fold change above about 3.3
STAT1 inh – reduces IFN-gamma driven STAT1 reporter signal; NIH 3T3 STAT1-luciferase reporter, luminescence; inhibition, % at 5.5 µM; hit rate 0.35% among 200,000; AID 920;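 active means inhibition above a set limit, the mean inhibition across all tested compounds plus 3 SD, cut at about 34% in these data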
APP 5'UTR act – APP 5'UTR luciferase reporter activation | AID 1276 | activation, % at 2 µM | SH-SY5Y APP 5'UTR luciferase reporter, luminescence; zero percent = DMSO vehicle wells | hit rate 1% among 190,000;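 active means activation above a set limit, based on mean plus 3 SD of controls, cut at about 140% in these data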
STAT3 inh – STAT3 signaling inhibition | AID 862 | U3A cells, IL-6 STAT3-luciferase reporter, luminescence; host cell line lacks STAT1 | hit rate 0.89% among 190,000 | inhibition, % at 5.5 µM;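 active means inhibition above the mean inhibition across all screened compounds plus 3 SD, cut at about 44% in these data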
STAT1 act – increases IFN-gamma driven STAT1 reporter signal. activation (% of control), % at 5.5 µM. AID 932. hit rate 2.6% among 200,000. NIH 3T3 STAT1-luciferase reporter, luminescence; 100% = IFN-gamma alone, no compound;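 active means activation above the screen-wide mean activation plus 3 SD, cut at about 130% in these data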
STAT3 activator – increases IL-6 driven STAT3 reporter signal | U3A cells, IL-6 STAT3-luciferase reporter, luminescence; 100% = signal with IL-6 EC80 alone | activation (% of control), % at 5.6 µM | hit rate 0.91% among 190,000 | AID 871;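 active means activation above the screen-wide mean of compound activation plus 3 SD, cut at about 130% in these data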
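Detection: reporter luminescence signal / Assay system: STAT1-lacking human U3A cells, STAT3 luciferase reporter / Incubation: compound pre-incubation 1 h before IL-6, then 6 h stimulation at 37 °C / Control set: IL-6-only high control / Read-out: % activation relative to IL-6 control / Probe or stimulus: Interleukin-6, 33 ng/mL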
Hits are given with their value. A selection: hits, their analogues and other compounds. The true share with any hit is near 4.9%.

What do the screens show for `Cc1cc(SC(C)C(=O)Nc2ncc(Cl)cc2Cl)nc2ccccc12` (stereo not drawn)?
NF-kB expr up: 3.4; STAT1 inh: inactive; APP 5'UTR act: inactive; STAT3 inh: inactive; STAT1 act: inactive; STAT3 activator: inactive

What do the screens show for `CC1=NN(c2ccccc2)C(=O)/C1=C\c1c(C)[nH]n(-c2ccccc2)c1=O`?
NF-kB expr up: inactive; STAT1 inh: inactive; APP 5'UTR act: inactive; STAT3 inh: inactive; STAT1 act: inactive; STAT3 activator: 144

Results for Fc1ccc(CSc2nc3ncccc3[nH]2)cc1 ?
NF-kB expr up: inactive; STAT1 inh: inactive; APP 5'UTR act: inactive; STAT3 inh: inactive; STAT1 act: inactive; STAT3 activator: inactive

Results for Cn1c(-c2cccs2)nc2ccccc21 ?
NF-kB expr up: inactive; STAT1 inh: inactive; APP 5'UTR act: inactive; STAT3 inh: inactive; STAT1 act: 142; STAT3 activator: inactive

Results for Cc1ccc2nc(N3C(=O)C(O)=C(C(=O)c4ccco4)C3c3cccs3)sc2c1 (stereo not drawn) ?
NF-kB expr up: inactive; STAT1 inh: inactive; APP 5'UTR act: 170; STAT3 inh: inactive; STAT1 act: inactive; STAT3 activator: inactive

How did Cc1nc(C)c(C(=O)NCc2ccc(Cl)cc2)o1 do in these assays?
NF-kB expr up: inactive; STAT1 inh: inactive; APP 5'UTR act: inactive; STAT3 inh: inactive; STAT1 act: inactive; STAT3 activator: inactive

Results for CCNC(=O)n1cc(-n2cncn2)c(-c2ccc(Cl)cc2)n1 ?
NF-kB expr up: inactive; STAT1 inh: inactive; APP 5'UTR act: inactive; STAT3 inh: inactive; STAT1 act: inactive; STAT3 activator: inactive

Results for CC(C)C(NC(=O)C1CCCCC1)C(=O)Nc1ccc2c(c1)OCCO2 (stereo not drawn) ?
NF-kB expr up: inactive; STAT1 inh: inactive; APP 5'UTR act: inactive; STAT3 inh: inactive; STAT1 act: 132; STAT3 activator: inactive

How did C/C(=N/NC(=O)c1ccc(Br)o1)C(C)C do in these assays?
NF-kB expr up: inactive; STAT1 inh: inactive; APP 5'UTR act: inactive; STAT3 inh: inactive; STAT1 act: inactive; STAT3 activator: inactive

What do the screens show for `Cc1cccc2c(N)c3c(nc12)CCCC3` (tested in a mixture with another compound)?
NF-kB expr up: inactive; STAT1 inh: inactive; APP 5'UTR act: inactive; STAT3 inh: inactive; STAT1 act: inactive; STAT3 activator: inactive

Results for O=C(C1CC1)N1CCN(c2nc3ccccc3s2)CC1 ?
NF-kB expr up: inactive; STAT1 inh: inactive; APP 5'UTR act: inactive; STAT3 inh: inactive; STAT1 act: 131; STAT3 activator: inactive

How did S=c1nc(-c2csc3c2CCCC3)[nH][nH]1 do in these assays?
NF-kB expr up: inactive; STAT1 inh: inactive; APP 5'UTR act: inactive; STAT3 inh: inactive; STAT1 act: inactive; STAT3 activator: inactive

What do the screens show for `CCCc1cc(=O)n2[nH]c(-c3ccc(Br)cc3)cc2n1`?
NF-kB expr up: inactive; STAT1 inh: inactive; APP 5'UTR act: inactive; STAT3 inh: inactive; STAT1 act: 143.8; STAT3 activator: inactive

How did O=C(O)CCn1c(=S)n(CCC(=O)O)c2ccccc21 do in these assays?
APP 5'UTR act: inactive

Results for Cc1nc2ccccc2c(=O)n1NC(=O)c1cccc([N+](=O)[O-])c1 ?
NF-kB expr up: inactive; STAT1 inh: inactive; APP 5'UTR act: inactive; STAT3 inh: inactive; STAT1 act: inactive; STAT3 activator: inactive

How did Cc1nc2ccccc2c2oc(C(=O)N3CCc4ccccc43)cc12 do in these assays?
NF-kB expr up: inactive; STAT1 inh: inactive; APP 5'UTR act: inactive; STAT1 act: inactive

What do the screens show for `COc1ccc(NC(=O)c2ccccc2F)cc1Cl`?
NF-kB expr up: 4.3; STAT1 inh: inactive; APP 5'UTR act: inactive; STAT3 inh: inactive; STAT1 act: inactive; STAT3 activator: inactive

How did COc1ccc(-c2noc(CSc3ccccc3)n2)cc1OC do in these assays?
NF-kB expr up: inactive; STAT1 inh: inactive; APP 5'UTR act: inactive; STAT3 inh: inactive; STAT1 act: 130; STAT3 activator: inactive

How did O=C(Nc1ccc(CN2CCOCC2)cc1)c1cc2ccccc2o1 do in these assays?
NF-kB expr up: inactive; STAT1 inh: inactive; APP 5'UTR act: 168; STAT3 inh: inactive; STAT1 act: 134; STAT3 activator: inactive

What do the screens show for `CCOC(=O)c1ccc(NC(=S)NCCc2ccc(F)cc2)cc1`?
NF-kB expr up: inactive; STAT1 inh: inactive; APP 5'UTR act: inactive; STAT3 inh: inactive; STAT1 act: inactive; STAT3 activator: inactive

Results for Oc1ccc(F)cc1-c1cc(-c2ccc3c(c2)OCCO3)n[nH]1 ?
NF-kB expr up: 11; STAT1 inh: inactive; APP 5'UTR act: 197; STAT3 inh: inactive; STAT1 act: inactive; STAT3 activator: inactive

How did CCOc1cc(/C=N/NC(=O)C(=O)Nc2cc(Cl)ccc2C)ccc1O do in these assays?
NF-kB expr up: inactive; STAT1 inh: inactive; APP 5'UTR act: inactive; STAT3 inh: inactive; STAT1 act: inactive; STAT3 activator: inactive

How did O=C(Nc1ccc2c(c1)OCCO2)c1cncc(Br)c1 do in these assays?
NF-kB expr up: 4.9; STAT1 inh: inactive; APP 5'UTR act: 157; STAT3 inh: inactive; STAT1 act: inactive; STAT3 activator: inactive

Results for Cc1ccc2nc3ccc(N4CCN(C)CC4)nn3c(=O)c2c1 ?
NF-kB expr up: inactive; STAT1 inh: inactive; APP 5'UTR act: inactive; STAT3 inh: inactive; STAT1 act: 136.6; STAT3 activator: inactive

Results for COCc1nnc(NC(=O)c2ccc(OC)cc2OC)s1 ?
NF-kB expr up: 4.4; STAT1 inh: inactive; APP 5'UTR act: inactive; STAT3 inh: inactive; STAT1 act: inactive; STAT3 activator: inactive

Results for Cc1nn(-c2nc3ccccc3[nH]2)c(N)c1-c1ccc(Cl)cc1 ?
NF-kB expr up: inactive; STAT1 inh: inactive; APP 5'UTR act: inactive; STAT3 inh: inactive; STAT1 act: inactive; STAT3 activator: inactive

Results for CCN1C=CC(=C2C(=O)c3ccccc3C2=O)C=C1 ?
NF-kB expr up: inactive; STAT1 inh: 88.0; APP 5'UTR act: inactive; STAT3 inh: 108.7; STAT1 act: inactive; STAT3 activator: inactive

What do the screens show for `Cc1cccc(N=C2NN=C(c3ccc4c(c3)OCCO4)CS2)c1`?
NF-kB expr up: inactive; STAT1 inh: inactive; APP 5'UTR act: 140.0; STAT3 inh: inactive; STAT1 act: inactive; STAT3 activator: inactive

Results for COc1ccc(CNC(=O)c2coc(=O)c3ccccc23)cc1 ?
NF-kB expr up: inactive; STAT1 inh: inactive; APP 5'UTR act: inactive; STAT3 inh: inactive; STAT1 act: inactive; STAT3 activator: inactive

How did Cc1nonc1OCC(C)(COc1nonc1C)NC(=O)c1ccccc1 do in these assays?
NF-kB expr up: inactive; STAT1 inh: inactive; APP 5'UTR act: inactive; STAT3 inh: inactive; STAT1 act: inactive; STAT3 activator: inactive

How did COc1ccc(N2CCN(C(=O)Cc3ccc(S(=O)(=O)N4CCOCC4)s3)CC2)cc1 do in these assays?
NF-kB expr up: inactive; STAT1 inh: inactive; APP 5'UTR act: inactive; STAT3 inh: inactive; STAT1 act: inactive; STAT3 activator: inactive

What do the screens show for `O=C(Cc1cccs1)Nc1nc2c(ccc3ccccc32)s1`?
NF-kB expr up: inactive; STAT1 inh: inactive; APP 5'UTR act: inactive; STAT3 inh: inactive; STAT1 act: inactive; STAT3 activator: 158.8

What do the screens show for `CC1CCN(C(=O)CCc2nnc(-c3ccccc3)o2)CC1`?
NF-kB expr up: inactive; STAT1 inh: inactive; APP 5'UTR act: inactive; STAT3 inh: inactive; STAT1 act: 135.4; STAT3 activator: inactive
